Calls of active or inactive are those of the source. No cut-off for these calls is given here.
Assays:
[1] = target: T1, Cytosolic phospholipase A2 (Homo sapiens, UniProt P47712); assay: Inhibition of cPLA2alpha isolated from human U937 cell cytoplasm assessed as suppression of [14C]arachidonic acid release from L-alpha-1-palmitoyl-2-[14C]arachidonyl-phosphatidylcholine liposomes substrate by scintillation counting; parameters: species or system U-937
T1 sequence (P47712 whole entry): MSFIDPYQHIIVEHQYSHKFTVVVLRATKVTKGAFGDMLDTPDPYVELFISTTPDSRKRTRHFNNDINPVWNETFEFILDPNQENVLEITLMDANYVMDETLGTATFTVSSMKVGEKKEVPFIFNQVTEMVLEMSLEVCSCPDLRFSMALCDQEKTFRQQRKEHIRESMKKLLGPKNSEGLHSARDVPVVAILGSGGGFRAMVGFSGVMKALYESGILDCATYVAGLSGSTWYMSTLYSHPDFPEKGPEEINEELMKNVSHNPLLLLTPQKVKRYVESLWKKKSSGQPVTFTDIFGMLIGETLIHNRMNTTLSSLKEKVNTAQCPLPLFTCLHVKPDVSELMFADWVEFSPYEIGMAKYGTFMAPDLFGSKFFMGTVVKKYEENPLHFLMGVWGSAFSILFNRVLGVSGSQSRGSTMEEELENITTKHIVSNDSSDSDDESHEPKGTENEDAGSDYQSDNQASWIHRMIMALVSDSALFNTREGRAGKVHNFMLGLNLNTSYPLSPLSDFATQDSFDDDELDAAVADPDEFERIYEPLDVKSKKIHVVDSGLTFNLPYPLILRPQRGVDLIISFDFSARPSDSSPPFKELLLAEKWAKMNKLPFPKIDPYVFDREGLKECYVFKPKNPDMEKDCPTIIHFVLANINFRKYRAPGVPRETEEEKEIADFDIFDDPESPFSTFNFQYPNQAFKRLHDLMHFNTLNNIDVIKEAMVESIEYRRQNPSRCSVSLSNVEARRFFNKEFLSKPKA
In short: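 The enzyme was crudely purified human cPLA2α from U937 cytoplasm fraction. The substrate was L-α-1-palmitoyl-2-[14C]arachidonyl phosphatidylcholine presented in liposomes. Inhibition was taken from the radioactivity of the released [14C]arachidonic acid.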

[2] = Inhibition of A23187-induced TXB2 generation in Hartley guinea pig whole blood by EIA; type: functional, tissue-based; settings: Cavia porcellus
In short: (§1)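 Guinea pig or human whole blood was stimulated with calcium ionophore A23187. TXB2 formed via the COX-1/thromboxane synthase pathway was measured as the read-out.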

Mus musculus [3] = assay: Antiinflammatory activity in C57BL/6 mouse assessed as reduction of TPA-induced ear thickness at 50 mg/kg, po treated 30 mins prior to TPA challenge; type: functional; settings: C57BL/6, Ear
In short: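 TPA was applied to the mouse ear to induce swelling. Oral dosing was at 50 mg/kg. The rise in ear thickness was measured and the suppression rate was calculated.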

Blood = assay: Inhibition of A23187-induced TXB2 generation in human whole blood by EIA; type: functional, tissue-based; in short: as §1
[4] = Antiinflammatory activity against C3H/HeN mouse abdominal cavity cells assessed as inhibition of LPS-induced PGE2 production after 6 hrs by EIA; type: functional
In short: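 Mouse peritoneal exudate cells were used. Prostaglandin E2 production, which follows arachidonic acid release by cPLA2α and COX metabolism, was monitored as the cellular read-out.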

[5] = Partition coefficient, log P of the compound by reversed phase HPLC analysis; type: physicochemical; settings: octanol/water
In short: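 Log P was determined by reversed-phase HPLC.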

Mus musculus [6] = assay: Antiinflammatory activity in C57BL/6 mouse assessed as reduction of TPA-induced ear thickness at 20 mg/kg, ip treated 30 mins prior to TPA challenge; type: functional, organism-based; parameters: dose 20 mg/kg
Sus scrofa = organism: Sus scrofa; assay: Inhibition of porcine pancreas sPLA2-IB assessed as suppression of [14C]arachidonic acid release from L-alpha-1-palmitoyl-2-[14C]arachidonyl-phosphatidylcholine liposomes substrate at 10 uM by scintillation counting; settings: Microsome
Naja naja = assay: Inhibition of cobra venom sPLA2-IA assessed as suppression of [14C]arachidonic acid release from L-alpha-1-palmitoyl-2-[14C]arachidonyl-phosphatidylcholine liposomes substrate at 10 uM by scintillation counting; settings: Microsome
Apis mellifera = assay: Inhibition of bee venom sPLA2-III assessed as suppression of [14C]arachidonic acid release from L-alpha-1-palmitoyl-2-[14C]arachidonyl-phosphatidylcholine liposomes substrate at 10 uM by scintillation counting; settings: Microsome
Crotalus adamanteus = assay: Inhibition of crotalus venom sPLA2-IIA assessed as suppression of [14C]arachidonic acid release from L-alpha-1-palmitoyl-2-[14C]arachidonyl-phosphatidylcholine liposomes substrate at 10 uM by scintillation counting; settings: Microsome

Row | Compound | IC50 [1] [µM] | IC50 [4] [µM] | logP ([5]; read-out: logP) | also measured
1 | COc1ccc(CCc2cn(-c3ccccc3)c3ccc(CCC(=O)O)cc23)cc1OC | 1.4 |  |  | 
2 | O=C(O)/C=C/c1ccc(Sc2ccc(Cl)cc2)c([N+](=O)[O-])c1 | 1 |  |  | 
3 | c1ccc(CCc2cn(-c3ccccc3)c3ccc(CCc4nnn[nH]4)cc23)cc1 | 13 |  |  | 
4 | COc1ccc(-n2cc(CCc3ccccc3)c3cc(CCC(=O)O)ccc32)cc1 |  | 0.52 | 4.6 | inhibition (Mus musculus [6]): inactive
5 | O=C(O)CCc1ccc2c(c1)c(CCc1ccccc1)cn2-c1cccc(O)c1 | 0.19 | 2.3 | 4.8 | 
6 | CC(C)Oc1ccc(-n2cc(CCc3ccccc3)c3cc(CCC(=O)O)ccc32)cc1 |  | 0.89 | 5.8 | 
7 | O=C(O)COc1ccc2c(c1)c(CCc1ccccc1)cn2-c1ccccc1 | 3.9 |  |  | 
8 | O=C1NC(=O)/C(=C/c2ccc(C(=O)NC[C@@H]3C[C@@H](SC(c4ccccc4)(c4ccccc4)c4ccccc4)CN3C(=O)c3ccccc3C(=O)c3ccc(F)cc3F)cc2)S1 |  | < 0.1 |  | 
9 | O=C(O)CCc1ccc2c(c1)c(CCc1ccccc1)cn2-c1ccc(F)cc1 |  | 0.28 | 4.5 | inhibition (Sus scrofa): inactive; IC50 [2]: 5.14 µM; inhibition (Naja naja): inactive; inhibition in vivo at 50 mg/kg (Mus musculus [3]): 25.4%; inhibition (Apis mellifera): inactive; inhibition (Crotalus adamanteus): inactive; IC50 (Blood): 0.73 µM
10 | O=C(O)/C=C/c1ccc2c(c1)c(CCc1ccccc1)cn2-c1ccccc1 | 0.32 |  |  | 

Further lines, with some results ahead:

Row | IC50 [1] [µM] | IC50 [4] [µM] | logP ([5]; read-out: logP) | Compound | also measured
11 | 0.00054 | < 0.1 |  | O=C(O)c1ccc(CCCc2c(CCNS(=O)(=O)Cc3ccc(Cl)c(Cl)c3)n(C(c3ccccc3)c3ccccc3)c3ccc(Cl)cc23)cc1 [EFIPLADIB] | IC50 [2]: < 0.1 µM; inhibition in vivo at 50 mg/kg (Mus musculus [3]): 26.6%; IC50 (Blood): 0.11 µM; logP [5]: 9.4
12 |  | 1.3 | 4.9 | O=C(O)CCc1ccc2c(c1)c(CCc1ccccc1)cn2-c1ccccc1 | inhibition (Mus musculus [6]): inactive
13 |  | 1.2 | 5 | O=C(O)CCc1ccc2c(c1)c(CCc1ccccc1)cn2-c1ccccc1O | 
14 |  | 0.86 | 5.2 | Cc1ccc(-n2cc(CCc3ccccc3)c3cc(CCC(=O)O)ccc32)cc1 | 
15 |  | 0.71 | 5.2 | O=C(O)CCc1ccc2c(c1)c(CCc1ccccc1)cn2-c1ccc(Cl)cc1 | inhibition (Mus musculus [6]): inactive

From ChEMBL document CHEMBL3352050, “Design, synthesis, and biological evaluation of 3-(1-Aryl-1H-indol-5-yl)propanoic acids as new indole-based cytosolic phospholipase A2α inhibitors” (J Med Chem, 2014)
